In ChEMBL document CHEMBL4265973, “Broad-spectrum antibacterial amphiphilic aminoglycosides: A new focus on the structure of the lipophilic groups extends the series of active dialkyl neamines” (Eur J Med Chem, 2018):
≈ marks a conversion by molar mass, not a printed value. Calls of active or inactive are those of the source. No cut-off for these calls is given here.

Experiments:
Pseudomonas aeruginosa [1] = assay: Antibacterial activity against Pseudomonas aeruginosa ATCC 27853 measured over 1 month by microdilution assay; assay type: functional, organism-based
How it was run: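 Serial passage of P. aeruginosa ATCC 27853 held continuously at half the MIC for up to 38 days. […] The new minimal inhibitory concentration is read by visual inspection, confirmed by agar dilution, and the drug level raised to match.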

Staphylococcus aureus [2] = assay: Antibacterial activity against Staphylococcus aureus ATCC 25923 by microdilution assay; assay type: functional
How it was run: (§1)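 Broth microdilution MIC per CLSI recommendations, fresh culture in cation-adjusted Mueller-Hinton broth, starting inoculum 10^6 cells.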

Staphylococcus aureus [3] = assay: Antibacterial activity against Staphylococcus aureus SA-1 expressing NorA pump by microdilution assay
Staphylococcus aureus [4] = assay: Antibacterial activity against methicillin-resistant Staphylococcus aureus ATCC 33592 by microdilution assay; assay type: functional; how it was run: as §1
Pseudomonas aeruginosa [5] = assay: Antibacterial activity against Pseudomonas aeruginosa ATCC 27853 by microdilution assay; assay type: functional
How it was run: (§2)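 Broth microdilution per CLSI recommendations, using a fresh culture in cation-adjusted Mueller-Hinton broth (CA-MHB) and a starting inoculum of 10^6 cells; the MIC is the value read.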

Pseudomonas aeruginosa [6] = assay: Antibacterial activity against Pseudomonas aeruginosa FO3 harboring AAC6'-2A by microdilution assay; assay type: functional; how it was run: as §1
Pseudomonas aeruginosa [7] = assay: Antibacterial activity against Pseudomonas aeruginosa PA22 harboring surexp MexXY by microdilution assay; assay type: functional; how it was run: as §1
Pseudomonas aeruginosa [8] = assay: Antibacterial activity against Pseudomonas aeruginosa PA406 harboring triABC deletion mutant by microdilution assay; assay type: functional; how it was run: as §1
Acinetobacter lwoffii [9] = assay: Antibacterial activity against Acinetobacter lwoffii ATCC 17925 by microdilution assay; assay type: functional; how it was run: as §2
Acinetobacter lwoffii [10] = assay: Antibacterial activity against Acinetobacter lwoffii AI.88-483 harboring APH3'-6A by microdilution assay; assay type: functional; how it was run: as §1
Escherichia coli [11] = assay: Antibacterial activity against Escherichia coli PAZ505H8101 harboring AAC6'-1B by microdilution assay; assay type: functional; how it was run: as §1
Escherichia coli [12] = assay: Antibacterial activity against Escherichia coli L8058.1 harboring ANT2'-1A by microdilution assay; assay type: functional; how it was run: as §1
Klebsiella pneumoniae = assay: Antibacterial activity against Klebsiella pneumoniae 700603 by microdilution assay; assay type: functional; how it was run: as §2
[13] = (§3) Cytotoxicity against mouse J774 cells assessed as cell viability at 10 uM after 24 hrs by MTT assay relative to control; assay type: cell-based; settings: J774 cells, read-out: Activity
How it was run: (§4)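 Murine J774 macrophages are exposed for 24 h to compound at 10 or 30 µM, then given 0.2 mg/mL MTT for 1 h. The reaction is stopped with DMSO and OD read at 570 nm; viability is metabolic activity as % of control. The number of independent experiments is given per value.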

[14] = (§5) Cytotoxicity against mouse J774 cells assessed as cell viability at 30 uM after 24 hrs by MTT assay relative to control; assay type: cell-based; settings: J774 cells, read-out: Activity; how it was run: as §4
Pseudomonas aeruginosa [15] = assay: Antibacterial activity against Pseudomonas aeruginosa ATCC 27853 after 15 to 38 days by microdilution assay; assay type: functional
Escherichia coli [16] = assay: microbe, parasite or virus in culture; settings: ATCC 25922
J774 [17] = assay: as §3; assay type: cell-based; settings: j774, 24 h, 10 µM; how it was run: as §4
J774 [18] = assay: as §5; assay type: cell-based; settings: j774, 24 h, 30 µM; how it was run: as §4
Pseudomonas aeruginosa [19] = assay: microbe, parasite or virus in culture; settings: ATCC 27853

| Compound | Activity (Pseudomonas aeruginosa [1]) | MIC (Staphylococcus aureus [2]) [mg/L] | MIC (Staphylococcus aureus [3]) [mg/L] | MIC (Staphylococcus aureus [4]) [mg/L] | MIC (Pseudomonas aeruginosa [5]) [mg/L] | MIC (Pseudomonas aeruginosa [6]) [mg/L] | MIC (Pseudomonas aeruginosa [7]) [mg/L] | MIC (Pseudomonas aeruginosa [8]) [mg/L] | MIC (Acinetobacter lwoffii [9]) [mg/L] | MIC (Acinetobacter lwoffii [10]) [mg/L] | MIC (Escherichia coli [11]) [mg/L] | MIC (Escherichia coli [12]) [mg/L] | MIC (Klebsiella pneumoniae) [mg/L] | viability at 24 h, 10 µM [13] [%] | viability at 24 h, 30 µM [14] [%] | MIC (Pseudomonas aeruginosa [15]) [mg/L] | MIC (Escherichia coli [16]) [mg/L] | Activity (J774 [17]) [%] | Activity (J774 [18]) [%] | MIC (Pseudomonas aeruginosa [19]) [mg/L] |
| --- | --- | --- | --- | --- | --- | --- | --- | --- | --- | --- | --- | --- | --- | --- | --- | --- | --- | --- | --- | --- |
| NC[C@H]1O[C@H](O[C@H]2[C@H](O)[C@@H](O)[C@H](N)C[C@@H]2N)[C@H](N)[C@@H](OCCCc2ccc3ccccc3c2)[C@@H]1OCCCc1ccc2ccccc2c1 | Active |  |  |  |  |  |  |  |  |  |  |  |  |  |  |  |  |  |  |  |
| CCCCCCCCCO[C@@H]1[C@@H](N)[C@@H](O[C@H]2[C@H](O)[C@@H](OCCCCCCCCC)[C@H](N)C[C@@H]2N)O[C@H](CN)[C@H]1O |  | 1 (≈ 1.74 µM) | 1 (≈ 1.74 µM) | 2 to 4 (≈ 3.48 to 6.96 µM) | 2 to 4 (≈ 3.48 to 6.96 µM) | 4 to 8 (≈ 6.96 to 13.9 µM) | 4 (≈ 6.96 µM) | 2 to 4 (≈ 3.48 to 6.96 µM) | 2 (≈ 3.48 µM) | 16 (≈ 27.8 µM) | 2 to 4 (≈ 3.48 to 6.96 µM) | 2 to 4 (≈ 3.48 to 6.96 µM) | 4 (≈ 6.96 µM) | 86.7 | 67.4 | 4 (≈ 6.96 µM) | 2 to 4 (≈ 3.48 to 6.96 µM) |  |  |  |
| NC[C@H]1O[C@H](O[C@H]2[C@H](O)[C@@H](OCCCc3ccc4ccccc4c3)[C@H](N)C[C@@H]2N)[C@H](N)[C@@H](OCCCc2ccc3ccccc3c2)[C@@H]1O | Active | 2 (≈ 3.04 µM) | 2 (≈ 3.04 µM) | 2 (≈ 3.04 µM) | 8 to 16 (≈ 12.1 to 24.3 µM) | 16 (≈ 24.3 µM) | 16 (≈ 24.3 µM) | 2 to 4 (≈ 3.04 to 6.07 µM) | 4 (≈ 6.07 µM) | 32 to 64 (≈ 48.6 to 97.1 µM) | 4 to 8 (≈ 6.07 to 12.1 µM) | 16 (≈ 24.3 µM) | 32 (≈ 48.6 µM) | 91.1 | 89.5 |  | 8 (≈ 12.1 µM) |  |  |  |
| GENTAMICIN |  |  |  |  |  |  |  |  |  |  |  |  |  |  |  |  |  | 88.4 | 82.9 |  |
| O=C(O)c1cn(C2CC2)c2cc(N3CCNCC3)c(F)cc2c1=O [CIPROFLOXACIN] | Active |  |  |  |  |  |  |  |  |  |  |  |  |  |  |  |  |  |  | 16 (≈ 48.3 µM) |
